Data on three compounds can be found in ChEMBL document CHEMBL4364256, “Design, synthesis and biological evaluation of antimicrobial diarylimine and -amine compounds targeting the interaction between the bacterial NusB and NusE proteins” (Eur J Med Chem, 2019).

The subject of data set [1] is Staphylococcus aureus. In words: Antimicrobial activity against Staphylococcus aureus HA W231 ST45 incubated for 20 hrs by microdilution method. Format: functional. As to conditions: HA W231 ST45, 20 h. In a few lines:
(§1)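 MIC determined by microdilution following Clinical & Laboratory Standards Institute (CLSI) guidelines, read in µg/mL, against a panel of hospital- and community-acquired MRSA strains.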
(In general: Broth dilution looks for growth in wells or tubes with falling amounts of substance.)

The next data set concerns Streptococcus pneumoniae. Put plainly: Antimicrobial activity against Streptococcus pneumoniae ATCC 49619 incubated for 20 hrs by microdilution method. Format: functional. The settings on record: ATCC 49619, 20 h. In a few lines: (§2)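 Broth microdilution MIC testing done following CLSI guidelines.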
The nature of data set [2]: Therapeutic index, ratio of CC50 for human HaCaT cells to 1/2 times MIC for Staphylococcus aureus ATCC 25923. Format: toxicity. As to conditions: read-out: TI.
A short description of data set [3]: Therapeutic index, ratio of CC50 for human A549 cells to 1/2 times MIC for Staphylococcus aureus ATCC 25923. Format: toxicity. As to conditions: read-out: TI.
Data set [4] deals with Staphylococcus aureus. Put plainly: Antimicrobial activity against Staphylococcus aureus ATCC BAA43 incubated for 20 hrs by microdilution method. Format: functional. As to conditions: ATCC BAA43, 20 h. In a few lines:
as §1

The subject of another data set is Streptococcus agalactiae. In words: Antimicrobial activity against Streptococcus agalactiae ATCC 12386 incubated for 20 hrs by microdilution method. The settings on record: ATCC 12386, 20 h. Format: functional. Summed up: as §2
Data set [5] concerns Staphylococcus aureus. In words: Antimicrobial activity against Staphylococcus aureus ATCC BAA44 incubated for 20 hrs by microdilution method. As to conditions: ATCC BAA44, 20 h. Format: functional. Summed up:
as §1

Data set [6] deals with Staphylococcus aureus. In words: Antimicrobial activity against Staphylococcus aureus USA300/ST8 incubated for 20 hrs by microdilution method. As to conditions: USA300 ST8, 20 h.
The test system of data set [7] is Staphylococcus aureus. In words: microbe, parasite or virus in culture. The settings on record: ATCC 29213, 20 h.
The subject of data set [8] is Staphylococcus aureus. In words: Antimicrobial activity against CA-methicillin-resistant Staphylococcus aureus W47 ST30 incubated for 20 hrs by microdilution method. As to conditions: W47 ST30, 20 h. Format: functional. Summed up: as §1
For another data set, the system named is Pseudomonas aeruginosa. In words: Antimicrobial activity against Pseudomonas aeruginosa ATCC 27853 incubated for 20 hrs by microdilution method. Format: functional. The settings on record: ATCC 27853, 20 h. In a few lines: as §2
The next data set deals with Bacillus subtilis. Put plainly: Inhibition of N-terminal LgBiT-fused Bacillus subtilis NusB expressed in Escherichia coli BL21(DE3)pLysS interaction with C- terminal SmBiT-fused Bacillus subtilis NusE expressed in Escherichia coli BL21(DE3)pLysS at 100 uM preincubated for 10 mins followed by NusE addition and measured after 10 mins by nano-glo luciferase assay relative to control. Summed up: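 NusB and NusE were mixed 1:1 at 1 µM in PBS, with compound at 100 µM. The read-out was percent inhibition of the NusB-NusE interaction.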

Data set [9] relates to Staphylococcus epidermidis. In words: Antimicrobial activity against Staphylococcus epidermidis ATCC 12228 incubated for 20 hrs by microdilution method. Format: functional. As to conditions: ATCC 12228, 20 h. Summed up:
as §2

In a further data set the test system is Acinetobacter baumannii. Put plainly: Antimicrobial activity against Acinetobacter baumannii ATCC 19606 incubated for 20 hrs by microdilution method. Format: functional. The settings on record: ATCC 19606 = CIP 70.34 = JCM 6841, 20 h. Summed up: as §2
The nature of data set [10]: Cytotoxicity against human HaCaT cells assessed as reduction in cell viability after 48 to 72 hrs by MTT assay. Format: cell-based.
Data set [11] deals with Staphylococcus aureus. Put plainly: Antimicrobial activity against CA-methicillin-resistant Staphylococcus aureus W48 ST217 incubated for 20 hrs by microdilution method. The settings on record: W48 ST217, 20 h.
A short description of data set [12]: microbe, parasite or virus in culture. As to conditions: Enterobacter cloacae, ATCC 13047, 20 h.
The test system of data set [13] is Staphylococcus aureus. Put plainly: microbe, parasite or virus in culture. As to conditions: ATCC 25923, 20 h.
Data set [14] relates to Staphylococcus aureus. In words: Antimicrobial activity against CA-methicillin-resistant Staphylococcus aureus W45 ST59 incubated for 20 hrs by microdilution method. The settings on record: W45 ST59, 20 h.
For data set [15], the system named is Staphylococcus aureus. In words: Antimicrobial activity against Staphylococcus aureus ST239 incubated for 20 hrs by microdilution method. Format: functional. As to conditions: CN79, 20 h. Summed up: as §1
In another data set the test system is Streptococcus pyogenes. Put plainly: Antimicrobial activity against Streptococcus pyogenes ATCC 19615 incubated for 20 hrs by microdilution method. Format: functional. As to conditions: ATCC 19615, 20 h. In a few lines: as §2
For a further data set, the system named is Enterococcus faecium. Put plainly: Antimicrobial activity against Enterococcus faecium ATCC 19433 incubated for 20 hrs by microdilution method. Format: functional. The settings on record: ATCC 19433, 20 h. Summed up:
as §2

For data set [16], the system named is Staphylococcus aureus. In words: Antimicrobial activity against Staphylococcus aureus ST22 11B086169 incubated for 20 hrs by microdilution method. Format: functional. As to conditions: ST22 11B086169, 20 h. In a few lines: as §1
Data set [17] has as its system Staphylococcus aureus. In words: Antimicrobial activity against Staphylococcus aureus HA W235 ST5 incubated for 20 hrs by microdilution method. Format: functional. As to conditions: HA W235 ST5, 20 h. In a few lines: as §1
The test system of data set [18] is Enterococcus casseliflavus. Put plainly: Antimicrobial activity against Enterococcus casseliflavus ATCC 25788 incubated for 20 hrs by microdilution method. As to conditions: ATCC 25788, 20 h. Format: functional. In a few lines:
as §2

A further data set deals with Bacteria. Put plainly: Binding affinity to bacterial NusB assessed as change in chiral structure at 2 ug/ml by circular dichroism spectroscopic analysis. In a few lines:
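Circular dichroism spectra were recorded on NusB at 2.0 µg/mL in neutral phosphate buffer, alone and after mixing with compound at a 1:1 ratio. Binding was read as a change in the spectrum.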
For orientation: Circular dichroism is the unequal absorption of left and right circularly polarised light.

Data set [19] can be described thus: Cytotoxicity against human A549 cells assessed as reduction in cell viability after 48 to 72 hrs by MTT assay. Format: cell-based. A general note: Tetrazolium dyes change colour on reduction, which living cells bring about.
Data set [20] deals with Staphylococcus aureus. In words: Antimicrobial activity against CA-methicillin-resistant Staphylococcus aureus W46 ST59 incubated for 20 hrs by microdilution method. The settings on record: W46 ST59, 20 h.
The nature of data set [21]: Antimicrobial activity against Staphylococcus saprophyticus ATCC 15305 incubated for 20 hrs by microdilution method. As to conditions: ATCC 15305, 20 h. Format: functional, Staphylococcus saprophyticus subsp. saprophyticus. In a few lines: as §2
The test system of data set [22] is Staphylococcus aureus. In words: Antimicrobial activity against CA-methicillin-resistant Staphylococcus aureus W4 ST338 incubated for 20 hrs by microdilution method. Format: functional. The settings on record: W4 ST338, 20 h. Summed up: as §1

Values after ≈ are worked out from the molar mass of the structure shown. Active and inactive are the calls of the source. The rule behind the calls is not given here.

In the case of `CC(C)(C)c1ccccc1NCc1cc([N+](=O)[O-])ccc1O`, the MIC is 2 µg/mL (≈ 6.66 µM) against Staphylococcus aureus [1]; 2 to 8 µg/mL (≈ 6.66 to 26.6 µM) in the data set with Streptococcus pneumoniae; 2 µg/mL (≈ 6.66 µM) in the data set on Staphylococcus aureus [4]; 8 µg/mL (≈ 26.6 µM) in the data set on Streptococcus agalactiae; 2 µg/mL (≈ 6.66 µM) with Staphylococcus aureus [5]; 2 µg/mL (≈ 6.66 µM) in the data set on Staphylococcus aureus [6]. The MIC is 4 µg/mL (≈ 13.3 µM) in the data set on Staphylococcus aureus [7]; 2 µg/mL (≈ 6.66 µM) in the data set with Staphylococcus aureus [8]; above 256 µg/mL against Pseudomonas aeruginosa; 1 µg/mL (≈ 3.33 µM) in data set [9]; above 256 µg/mL against Acinetobacter baumannii; 2 µg/mL (≈ 6.66 µM) against Staphylococcus aureus [11]. In addition, the MIC is above 256 µg/mL in data set [12]; 1 µg/mL (≈ 3.33 µM) in the data set on Staphylococcus aureus [13]; 2 µg/mL (≈ 6.66 µM) against Staphylococcus aureus [14]; 2 µg/mL (≈ 6.66 µM) against Staphylococcus aureus [15]; 8 µg/mL (≈ 26.6 µM) in the data set with Streptococcus pyogenes; 8 µg/mL (≈ 26.6 µM) against Enterococcus faecium. The MIC was determined as 2 µg/mL (≈ 6.66 µM) against Staphylococcus aureus [16]; 2 µg/mL (≈ 6.66 µM) in the data set on Staphylococcus aureus [17]; 16 µg/mL (≈ 53.3 µM) in data set [18]; 2 µg/mL (≈ 6.66 µM) against Staphylococcus aureus [20]; 2 µg/mL (≈ 6.66 µM) in data set [21]; 2 µg/mL (≈ 6.66 µM) against Staphylococcus aureus [22]. The selectivity ratio in [2] came to 9; in data set [3], 8. Moreover, in the data set with Bacillus subtilis, the inhibition is 72.2%. The CC50 in data set [10] came out at 15.1 µM; in data set [19] it was 13.4 µM. The outcome in the data set on Bacteria was Active.
On to `CC(C)(C)c1ccccc1/N=C/c1cc([N+](=O)[O-])ccc1O`, for which the MIC is 64 µg/mL (≈ 215 µM) in the data set on Streptococcus pneumoniae; 16 µg/mL (≈ 53.6 µM) in the data set on Staphylococcus aureus [7]; above 256 µg/mL with Pseudomonas aeruginosa; above 256 µg/mL in the data set with Acinetobacter baumannii; above 256 µg/mL in data set [12]; 4 µg/mL (≈ 13.4 µM) in the data set with Staphylococcus aureus [13]. Moreover, the MIC against Enterococcus faecium is above 256 µg/mL. In addition, the inhibition in the data set on Bacillus subtilis came out at 16.8%. Also, in the data set on Bacteria, the outcome was Active.
For the compound `C#Cc1cccc(NCc2cc([N+](=O)[O-])cc(Br)c2O)c1`, the MIC against Staphylococcus aureus [1] was found to be 2 µg/mL (≈ 5.76 µM); in the data set on Streptococcus pneumoniae it was 32 µg/mL (≈ 92.2 µM); with Staphylococcus aureus [4] it was 2 µg/mL (≈ 5.76 µM); against Streptococcus agalactiae, 32 µg/mL (≈ 92.2 µM); in the data set on Staphylococcus aureus [5], 16 µg/mL (≈ 46.1 µM); against Staphylococcus aureus [6], 4 µg/mL (≈ 11.5 µM). In addition, the MIC was 2 µg/mL (≈ 5.76 µM) in the data set on Staphylococcus aureus [7]; 2 µg/mL (≈ 5.76 µM) against Staphylococcus aureus [8]; above 256 µg/mL in the data set on Pseudomonas aeruginosa; 4 µg/mL (≈ 11.5 µM) in data set [9]; 256 µg/mL (≈ 737 µM) with Acinetobacter baumannii; 2 µg/mL (≈ 5.76 µM) in the data set on Staphylococcus aureus [11]. For the same compound, the MIC in data set [12] was above 256 µg/mL; against Staphylococcus aureus [13], 2 µg/mL (≈ 5.76 µM); against Staphylococcus aureus [14], 2 µg/mL (≈ 5.76 µM); in the data set on Staphylococcus aureus [15], 4 µg/mL (≈ 11.5 µM); in the data set on Streptococcus pyogenes, 32 µg/mL (≈ 92.2 µM); against Enterococcus faecium it was 64 µg/mL (≈ 184 µM). Also, the MIC stood at 4 µg/mL (≈ 11.5 µM) against Staphylococcus aureus [16]; 2 µg/mL (≈ 5.76 µM) with Staphylococcus aureus [17]; 64 µg/mL (≈ 184 µM) in data set [18]; 4 µg/mL (≈ 11.5 µM) in the data set with Staphylococcus aureus [20]; 16 µg/mL (≈ 46.1 µM) in data set [21]; 2 µg/mL (≈ 5.76 µM) against Staphylococcus aureus [22]. Further, the values for the selectivity ratio in data set [2] and in data set [3] were 25 and 27, respectively. In addition, in the data set with Bacillus subtilis, the inhibition turned out to be 99.6%. For the same compound, the CC50 in [10] is 72.2 µM; in data set [19] it was 79.1 µM.

Broadly, the inhibition is the drop in the measured response relative to a control, in per cent. By CC50 is commonly meant the concentration that lowers cell viability or growth by half.
